This sample holds only a part of the variants without activity.
B1: tRNA (parent)
chain: GUUCCGUUGGCGUAAUGGUAACGCGUCUCCCUCCUAAGGAGAAGACUGCGGGUUCGAGUCCCGUACGGAACG

Variants of: B1
Experiment: yeast fitness relative to wild type (ratio to wild type); higher = fitter; tRNA-Arg(CCU), competitive growth, 37 C, YPD
In short: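 A pool of Saccharomyces cerevisiae strains, each with a tRNA-Arg(CCU) gene variant at the native genomic locus, was competed in YPD at 37°C for 24 hours across six parallel replicates. The variants had been chemically synthesised at a 3% per-site mutation rate over 69 sites, and gene amplicons before and after competition were read by 100-nucleotide paired-end sequencing. Darwinian fitness relative to wild type rested on changes in genotype frequencies. Genotypes required ≥ 100 starting reads, and estimates < 0.5 were set to 0.5.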

Variant	yeast fitness
G6A C24U C49A	≤ 0.5
G9A C11G C22U A40G A42G	≤ 0.5
A20G C49U C61G	0.617
G25C C30A	0.792
C11A A15C U26A C29U C33A G38C C55A C60U	≤ 0.5
U16A A21U C33G	≤ 0.5
C5U C49G	0.919
C27G G44C A45G	0.53
U19A A57G	0.931
C5G G17A C22U U28C C46U G58A	≤ 0.5
C5U U26C A40U	≤ 0.5
U19C A69G	0.788
C22U C31U A45U C55U A70U	≤ 0.5
U35C A37G C60U	≤ 0.5
C11U A21G U59A C62G	0.502
U8A C11A G56C	≤ 0.5
U3C U7A G25A A42U U64A	≤ 0.5
C27U U53C G63A	≤ 0.5
C11U A45U	0.951
C4U C29A G58A C61G A70U	0.548
U13A A15C A45G C55U C61G A69C	≤ 0.5
C4G G25A C66A	≤ 0.5
U3A C5A G23A G68U	0.816
C4U C11G U16C C34A C60U A69G	≤ 0.5

Variant	yeast fitness
C5A A20G G41C A65U	≤ 0.5
G25A C30A C34A C49A C62G C66U A70G	0.712
U3A C11G C61A	≤ 0.5
G9C A15G G58C	0.564
A36G A37G	0.816
C5A G17C A42C A57C	≤ 0.5
C4G G9A C27U C46G G48A C62G G68C	≤ 0.5
G9U C31U A36C U53C	≤ 0.5
A14U C30U C55G	≤ 0.5
C34A A37G C66U	≤ 0.5
C5G U28G G38C	≤ 0.5
G25C C34U A40G U54A A65G	0.582
U3G A15C	0.511
G6A U13G C27U	0.539
U3C A36C	0.566
G17U A37U	≤ 0.5
C30A A42C	0.789
C4G G17A C22A G38A	0.638
G17A C22G C27A G63A	0.538
C29U U64A	0.677
C11U A21G C24A C49U A65C	≤ 0.5
U2A G6C U16C C24U C46G C49A C61U	≤ 0.5
C4A A40C	0.812
A14G G58C C66A	≤ 0.5

Variant	yeast fitness
C4U U26C G44A G52A C66U	≤ 0.5
C5U A43G C49G A69C	≤ 0.5
G41A A43C C49G A57G	≤ 0.5
C22A C49U C55A	0.656
C24A A42C G67C A70U	≤ 0.5
C5G G17C G23C A57C	≤ 0.5
C5A A15G C24U C29U C30G U35G	≤ 0.5
G18A U19C A43U U59A	0.538
A15U C33U G44C C55A	≤ 0.5
U2C A20U A40U	0.52
G12C C31A A40C C62U	≤ 0.5
A15G A42G C61U	0.579
A15U A65C G67A	≤ 0.5
A14U C30G U32G	≤ 0.5
C31G U47G C49G	0.647
U7C G41U G58C	≤ 0.5
U3A G9C C27G C34A	≤ 0.5
U16A C55U A57C	≤ 0.5
G12A A15G A43C A65G	≤ 0.5
C34U G41A C55A	≤ 0.5
C11A A14G A15G C22A G23A C33A G38C A70U	≤ 0.5
G9C G12A U35G	≤ 0.5
U3A C27A C29G A65G	≤ 0.5
U7A C22A C31G U32G A42G G52A	≤ 0.5

Variant	yeast fitness
G6C U13C C24G C34U U53C C55G C62A	≤ 0.5
A21G A36G G38C G50A	≤ 0.5
C4A A36C A57G A65U	≤ 0.5
U28G A43U	0.948
G6A C24U C66U	0.647
G9C A21G A57C	≤ 0.5
A21C C30G A65G	≤ 0.5
U3C A14G C30G A43C	≤ 0.5
U3C C5A C66U	0.605
G58C G67A	0.807
U7A U16C C24G C30G A36U	≤ 0.5
C11G C29G G38A G44A C46U C62A	≤ 0.5
G48A C61U A65C	≤ 0.5
G12C A20C C31G	0.596
G17A A57G	0.906
G9A C11U C29U A65U	≤ 0.5
C11U A15C U16C A21G	≤ 0.5
U3G U32C	0.86
U35G	0.676
U35A	0.715
C5U C29A C31A U54A	≤ 0.5
U2C G23C G51C	≤ 0.5
C11U A15C G17C C22U C34G	≤ 0.5
C22U U28G A45G A65G	≤ 0.5

Variant	yeast fitness
C46U C66G G67U	≤ 0.5
U2G C4U C61A C62U A65U A69C	0.519
C49U G58A A65G	1
U3G U13G C30A C31A	≤ 0.5
A40U U47A	0.856
A42C U53A U54C U64A	≤ 0.5
G12A A36U U54C	0.54
U8C G10A G51A G58A	≤ 0.5
C22U A57G C60A	≤ 0.5
U53G G56C G67C	0.605
C30A A70C	1.01
C5U C22U C34A A42U G44C C61A	≤ 0.5
C22G C34A A42G C66A	≤ 0.5
U8C G9A A42G G58U	≤ 0.5
C4U G6A A40G A43G C49U	≤ 0.5
A43G C66G	0.699
G23C U32A C61U	≤ 0.5
G9C C11A U47G A69C	0.601
A65U A70G	1.05
U8C C22U U32C C46G U53G G68C	≤ 0.5
C24A A36U C55A C66U	≤ 0.5
U3G G41C G51C A57G	≤ 0.5
U3A C5U C33G	0.639
C4A G56A C62U	0.626

Variant	yeast fitness
U2A A40U A70U	0.696
A36C A40U	0.604
U3C A65G G68C	0.561
C24A C30U	0.538
A42C G56A	1.01
C61A A65U	0.604
C27A C61G C66U A69U	≤ 0.5
C5G G44C C49G	0.521
A36G C55G	0.623
C11G U19C A40G C66G A69U	≤ 0.5
G10C C24U C34G A65C	≤ 0.5
U19C C49G G67U	0.599
G9U C24G C55U	0.668
C5U A20C G63A	0.607
U2A C34A U47G C49G C60G	≤ 0.5
A15G G41A	0.854
G12C C29G	0.58
U13G A42U C55U C62G A70C	0.525
G10A C66U	0.635
A15C G58A G68A	0.611
U28G G38U	0.711
U3A C4U A43C G50A A70U	≤ 0.5
G18A C24G C66U	≤ 0.5
C22U G52A A57U	≤ 0.5

Variant	yeast fitness
C4U G6A G9A U13C U28C	≤ 0.5
C5G U26A A36C C61U	≤ 0.5
G9A G50C	0.947
G12A C27G C34U A43C A57U G58A C62G	≤ 0.5
C27U C31A U53A	≤ 0.5
C11A C27G C30G G44C	0.538
C5U A14C U19C	0.528
A21G A36C	0.557
U47C A65G	0.92
C24G A36U A37C A65C	≤ 0.5
C24U A43C	0.786
G38C U54C	0.82
U32A G67A	0.766
G6C C60U	0.712
A20C C46A	1.04
C5U U28G C61G	0.58
U3G A43U U54A A57C	0.588
G18C A42U G48C G68C A69U	≤ 0.5
A14G A45U C61U	0.665
C22G U28A C31G G39A C55A G68C	≤ 0.5
C29U G44C U54A	0.55
C11G C30U A37C C46U	0.664
G12C C22G C55U	0.581
